Results as given in PMC5159310 (Bioorganic & medicinal chemistry letters, 2016).
pIC50: −log10 of the molar value. Positions of bridges follow the written chain, without caps; N, C: chain ends. Non-standard residues stand in square brackets, D forms with d. Residues, ends and D or L forms follow the SMILES beside them. Nle = CCCC[C@H](N)C(=O)O

Experiments:
[1] = target: bradykinin receptors (BRs); test: Radioligand competition assay using [3H]BK in rat brain membranes; format: binding; settings: for BR, [3H]BK Log[IC50] / pIC50 / BR, [3H]BK IC50: rat brain membranes, pH 6.8, [3H]BK; for BR, [3H]BK Log[IC50]: logarithmic value (negative); for pIC50: read-out: BR, [3H]BK IC50
How it was run: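 Competitive binding against [3H]BK in rat brain membranes at pH 6.8. Non-specific binding was defined with 10 μM kallidin. Data came from at least two independent experiments run in duplicate. IC50 was derived by nonlinear least-squares regression and also reported as a logarithmic value.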

[2] = Metabolic stability; format: in vitro ADME; settings: rat, plasma

Row | Compound | BR, [3H]BK Log[IC50] [1] | pIC50 [1] | BR, [3H]BK IC50 [1] | half-life [2] | other results
1 | c^N,5[Leu-Arg-Ile-Arg-Glu]-Lys-OH (LRIREK-OH; lactam N-5; SMILES CC[C@H](C)[C@@H]1NC(=O)[C@H](CCCNC(=N)N)NC(=O)[C@H](CC(C)C)NC(=O)CC[C@@H](C(=O)N[C@@H](CCCCN)C(=O)O)NC(=O)[C@H](CCCNC(=N)N)NC1=O) [ligand 7] | −5.82+0.09 | 5.82 |  |  | reduction of affinity at the BRs (fold) ([1]; compared with linear ligand 4): 22 fold
2 | H-c^1,5(-cisCH=CH-)[Ala-Lys-Pro-Lys-Ala]-Lys-OH (AKPKA; not fully specified; cis-CH=CH- dicarba bridge 1,5; C-terminal Lys; printed: Ala-Lys-Pro-Lys-Ala) [ligand 2] |  |  | no competition |  | 
3 | c^N,6[Lys-Leu-Arg-Ile-Arg-Glu]-Lys-OH (KLRIREK-OH; lactam N-6; SMILES CC[C@H](C)[C@@H]1NC(=O)[C@H](CCCNC(=N)N)NC(=O)[C@H](CC(C)C)NC(=O)[C@H](CCCCN)NC(=O)CC[C@@H](C(=O)N[C@@H](CCCCN)C(=O)O)NC(=O)[C@H](CCCNC(=N)N)NC1=O) [ligand 6] | −6.52+0.15 | 6.52 |  |  | 
4 | H-c^1,5(-CH2CH2-)[Ala-Lys-Pro-Lys-Ala]-Lys-OH (AKPKA; not fully specified; -CH2CH2- dicarba bridge 1,5; C-terminal Lys; printed: Ala-Lys-Pro-Lys-Ala) [ligand 3] |  |  | no competition |  | 
5 | CCCC[C@H](NC(=O)[C@H](CCCCN)NC(=O)[C@@H]1CCCN1C(=O)[C@H](CCCCN)NC(=O)[C@@H](N)CCCC)C(=O)N[C@@H](CCCCN)C(=O)O [ligand 1, H-Nle-Lys-Pro-Lys-Nle-Lys-OH] (H-[Nle]KPK[Nle]K-OH) |  |  |  | < 1 h | 
6 | CC[C@H](C)[C@@H]1NC(=O)[C@H](CCCNC(=N)N)NC(=O)[C@H](CC(C)C)NC(=O)[C@H](Cc2ccccc2)NC(=O)CC[C@@H](C(=O)N[C@@H](CCCCN)C(=O)O)NC(=O)[C@H](CCCNC(=N)N)NC1=O [ligand 5, c^N,6[Phe-Leu-Arg-Ile-Arg-Glu]-Lys-OH] (FLRIREK-OH; lactam N-6 (inferred)) |  |  |  | > 5 h | 
